The experiment relates to SF-295. Nature of the experiment: Cytotoxicity against human SF295 cells. It counts as functional. Conditions: read-out: GI50. Summed up: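 Tested in a 60-cell-line human tumor panel screen; the read-out is growth inhibition, reported as GI50 for each cell line.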

SMILES strings stand for the structures. Where only a bound is given, the exact number is not on record here.

Regarding `COc1cc(/C=C/c2cc(O)c(CC=C(C)C)c(O)c2)cc2c1O[C@]1(C)CC[C@@H](O)C(C)(C)[C@H]1C2` [SCHWEINFURTHIN F], the GI50 (in general, the concentration at which growth is held to half of that of the control) is under 36 nM. Take `CC(C)=CCc1c(O)cc(/C=C/c2cc(O)c3c(c2)C[C@@H]2C(C)(C)[C@H](O)CC[C@@]2(C)O3)cc1O` [SCHWEINFURTHIN G]: the GI50 is 10 nM.

The values are drawn from ChEMBL document CHEMBL3232844, “Synthesis and structure activity relationships of schweinfurthin indoles” (2014).
